Measured values as given in ChEMBL document CHEMBL1145832, “Histamine-releasing activity and binding to the FcepsilonRI alpha human mast cell receptor subunit of mast cell degranulating peptide analogues with alanine substitutions” (J Med Chem, 2003).
Where a SMILES comes first, the peptide text is derived from it.

How the values were obtained:
[1] = target: T1, High affinity immunoglobulin epsilon receptor subunit alpha (Homo sapiens, UniProt P12319); assay: Binding affinity towards Fc-epsilon RI-alpha human mast cell receptor was determined
T1 sequence (P12319 whole entry): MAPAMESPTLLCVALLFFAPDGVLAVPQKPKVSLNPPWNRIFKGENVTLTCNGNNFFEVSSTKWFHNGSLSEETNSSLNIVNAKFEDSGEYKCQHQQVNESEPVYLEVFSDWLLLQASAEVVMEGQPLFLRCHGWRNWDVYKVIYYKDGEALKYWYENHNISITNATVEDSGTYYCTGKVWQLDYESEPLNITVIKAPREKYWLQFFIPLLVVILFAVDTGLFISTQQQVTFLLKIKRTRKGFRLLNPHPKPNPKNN
Procedure, shortened: (§1)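 Competitive fluorescence polarization: FcεRIα subunit of human IgE receptor expressed in insect cells (7 nM) with fluorescein-labelled MCD peptide tracer (4 nM) in PBS pH 7.4, unlabelled peptide 7–500 μM, 25 °C 5 min. Ex 485/em 535 nm, mP; tracer-alone background subtracted; mean of many consecutive readings; IC50 by nonlinear regression.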

Rattus norvegicus = organism: Rattus norvegicus; assay: Concentration of peptide at 50% maximal histamine release at concentration 10e-5 M; format: functional
Procedure, shortened: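 Rat peritoneal mast cells (Sprague–Dawley) lavaged into carbonate- and divalent-cation-free Tyrode's with 15 mM Hepes pH 7.2, 0.1% BSA, purified on Accudenz gradient; (1–2) × 10^3 cells/well with peptide, 37 °C 20 min. Residual cellular histamine freed by Triton X-100 then TFA, measured fluorometrically with phthalaldehyde/NaOH; n = 6; nonlinear regression.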

[2] = target: T1, High affinity immunoglobulin epsilon receptor subunit alpha; assay: Binding affinity towards Fc-epsilon RI-alpha mast cell receptor human mast cell receptor was determined; procedure, shortened: as §1

| IC50 [1] [µM] | SMILES | ED50 (Rattus norvegicus) | also measured |
| --- | --- | --- | --- |
| 153 | CC[C@H](C)[C@H](N)C(=O)N[C@@H](CCCCN)C(=O)N[C@@H](CS)C(=O)N[C@@H](CC(N)=O)C(=O)N[C@@H](CS)C(=O)N[C@@H](CCCCN)C(=O)N[C@@H](CCCNC(=N)N)C(=O)N[C@@H](Cc1cnc[nH]1)C(=O)N[C@H](C(=O)N[C@H](C(=O)N[C@@H](CCCCN)C(=O)N1CCC[C@H]1C(=O)N[C@@H](Cc1cnc[nH]1)C(=O)N[C@H](C(=O)N[C@@H](CS)C(=O)N[C@@H](CCCNC(=N)N)C(=O)N[C@@H](C)C(=O)N[C@H](C(=O)N[C@@H](CS)C(=O)NCC(=O)N[C@@H](CCCCN)C(=O)N[C@@H](CC(N)=O)C(N)=O)[C@@H](C)CC)[C@@H](C)CC)[C@@H](C)CC)C(C)C (H-IKCNCKRHVIKPHICRAICGKN-NH2) | – | – |
| – | CC[C@H](C)[C@H](N)C(=O)N[C@@H](CCCCN)C(=O)N[C@@H](CS)C(=O)N[C@@H](CC(N)=O)C(=O)N[C@@H](CS)C(=O)N[C@@H](CCCCN)C(=O)N[C@@H](CCCN=C(N)N)C(=O)N[C@@H](Cc1c[nH]cn1)C(=O)N[C@H](C(=O)N[C@H](C(=O)N[C@@H](CCCCN)C(=O)N1CCC[C@H]1C(=O)N[C@@H](Cc1c[nH]cn1)C(=O)N[C@H](C(=O)N[C@@H](CS)C(=O)N[C@@H](CCCN=C(N)N)C(=O)N[C@@H](C)C(=O)N[C@H](C(=O)N[C@@H](CS)C(=O)NCC(=O)N[C@@H](CCCCN)C(=O)N[C@@H](CC(N)=O)C(N)=O)[C@@H](C)CC)[C@@H](C)CC)[C@@H](C)CC)C(C)C (H-IKCNCKRHVIKPHICRAICGKN-NH2) | 0.77 | – |
| 153 | CC[C@H](C)[C@H](N)C(=O)N[C@@H](CCCCN)C(=O)N[C@@H](CS)C(=O)N[C@@H](CC(N)=O)C(=O)N[C@@H](CS)C(=O)N[C@@H](CCCCN)C(=O)N[C@@H](CCCNC(=N)N)C(=O)N[C@@H](Cc1cnc[nH]1)C(=O)N[C@H](C(=O)N[C@H](C(=O)N[C@@H](C)C(=O)N1CCC[C@H]1C(=O)N[C@@H](Cc1cnc[nH]1)C(=O)N[C@H](C(=O)N[C@@H](CS)C(=O)N[C@@H](CCCNC(=N)N)C(=O)N[C@@H](CCCCN)C(=O)N[C@H](C(=O)N[C@@H](CS)C(=O)NCC(=O)N[C@@H](CCCCN)C(=O)N[C@@H](CC(N)=O)C(N)=O)[C@@H](C)CC)[C@@H](C)CC)[C@@H](C)CC)C(C)C (H-IKCNCKRHVIAPHICRKICGKN-NH2) | – | – |
| – | CC[C@H](C)[C@H](N)C(=O)N[C@@H](CCCCN)C(=O)N[C@@H](CS)C(=O)N[C@@H](CC(N)=O)C(=O)N[C@@H](CS)C(=O)N[C@@H](C)C(=O)N[C@@H](CCCN=C(N)N)C(=O)N[C@@H](Cc1c[nH]cn1)C(=O)N[C@H](C(=O)N[C@H](C(=O)N[C@@H](CCCCN)C(=O)N1CCC[C@H]1C(=O)N[C@@H](Cc1c[nH]cn1)C(=O)N[C@H](C(=O)N[C@@H](CS)C(=O)N[C@@H](CCCN=C(N)N)C(=O)N[C@@H](CCCCN)C(=O)N[C@H](C(=O)N[C@@H](CS)C(=O)NCC(=O)N[C@@H](CCCCN)C(=O)N[C@@H](CC(N)=O)C(N)=O)[C@@H](C)CC)[C@@H](C)CC)[C@@H](C)CC)C(C)C (H-IKCNCARHVIKPHICRKICGKN-NH2) | 12.54 | – |
| – | CC[C@H](C)[C@H](N)C(=O)N[C@@H](CCCCN)C(=O)N[C@@H](CS)C(=O)N[C@@H](CC(N)=O)C(=O)N[C@@H](CS)C(=O)N[C@@H](CCCCN)C(=O)N[C@@H](CCCN=C(N)N)C(=O)N[C@@H](Cc1c[nH]cn1)C(=O)N[C@H](C(=O)N[C@H](C(=O)N[C@@H](C)C(=O)N1CCC[C@H]1C(=O)N[C@@H](Cc1c[nH]cn1)C(=O)N[C@H](C(=O)N[C@@H](CS)C(=O)N[C@@H](CCCN=C(N)N)C(=O)N[C@@H](CCCCN)C(=O)N[C@H](C(=O)N[C@@H](CS)C(=O)NCC(=O)N[C@@H](CCCCN)C(=O)N[C@@H](CC(N)=O)C(N)=O)[C@@H](C)CC)[C@@H](C)CC)[C@@H](C)CC)C(C)C (H-IKCNCKRHVIAPHICRKICGKN-NH2) | 1.07 | – |
| 71 | CC[C@H](C)[C@H](N)C(=O)N[C@@H](CCCCN)C(=O)N[C@@H](CS)C(=O)N[C@@H](CC(N)=O)C(=O)N[C@@H](CS)C(=O)N[C@@H](C)C(=O)N[C@@H](CCCNC(=N)N)C(=O)N[C@@H](Cc1cnc[nH]1)C(=O)N[C@H](C(=O)N[C@H](C(=O)N[C@@H](CCCCN)C(=O)N1CCC[C@H]1C(=O)N[C@@H](Cc1cnc[nH]1)C(=O)N[C@H](C(=O)N[C@@H](CS)C(=O)N[C@@H](CCCNC(=N)N)C(=O)N[C@@H](CCCCN)C(=O)N[C@H](C(=O)N[C@@H](CS)C(=O)NCC(=O)N[C@@H](CCCCN)C(=O)N[C@@H](CC(N)=O)C(N)=O)[C@@H](C)CC)[C@@H](C)CC)[C@@H](C)CC)C(C)C (H-IKCNCARHVIKPHICRKICGKN-NH2) | – | – |
| – | CC[C@H](C)[C@H](N)C(=O)N[C@@H](CCCCN)C(=O)N[C@@H](CS)C(=O)N[C@@H](CC(N)=O)C(=O)N[C@@H](CS)C(=O)N[C@@H](CCCCN)C(=O)N[C@@H](CCCN=C(N)N)C(=O)N[C@@H](Cc1c[nH]cn1)C(=O)N[C@H](C(=O)N[C@H](C(=O)N[C@@H](CCCCN)C(=O)N1CCC[C@H]1C(=O)N[C@@H](Cc1c[nH]cn1)C(=O)N[C@H](C(=O)N[C@@H](CS)C(=O)N[C@@H](CCCN=C(N)N)C(=O)N[C@@H](CCCCN)C(=O)N[C@H](C(=O)N[C@@H](CS)C(=O)NCC(=O)N[C@@H](CCCCN)C(=O)N[C@@H](CC(N)=O)C(N)=O)[C@@H](C)CC)[C@@H](C)CC)[C@@H](C)CC)C(C)C (H-IKCNCKRHVIKPHICRKICGKN-NH2) | – | IC50 [2]: 114 µM |

| SMILES | IC50 [1] [µM] | ED50 (Rattus norvegicus) | also measured |
| --- | --- | --- | --- |
| CC[C@H](C)[C@H](N)C(=O)N[C@@H](C)C(=O)N[C@@H](CS)C(=O)N[C@@H](CC(N)=O)C(=O)N[C@@H](CS)C(=O)N[C@@H](CCCCN)C(=O)N[C@@H](CCCN=C(N)N)C(=O)N[C@@H](Cc1c[nH]cn1)C(=O)N[C@H](C(=O)N[C@H](C(=O)N[C@@H](CCCCN)C(=O)N1CCC[C@H]1C(=O)N[C@@H](Cc1c[nH]cn1)C(=O)N[C@H](C(=O)N[C@@H](CS)C(=O)N[C@@H](CCCN=C(N)N)C(=O)N[C@@H](CCCCN)C(=O)N[C@H](C(=O)N[C@@H](CS)C(=O)NCC(=O)N[C@@H](CCCCN)C(=O)N[C@@H](CC(N)=O)C(N)=O)[C@@H](C)CC)[C@@H](C)CC)[C@@H](C)CC)C(C)C (H-IACNCKRHVIKPHICRKICGKN-NH2) | 82 | – | – |
| CC[C@H](C)[C@H](N)C(=O)N[C@@H](CCCCN)C(=O)N[C@@H](CS)C(=O)N[C@@H](CC(N)=O)C(=O)N[C@@H](CS)C(=O)N[C@@H](CCCCN)C(=O)N[C@@H](CCCN=C(N)N)C(=O)N[C@@H](Cc1c[nH]cn1)C(=O)N[C@H](C(=O)N[C@H](C(=O)N[C@@H](CCCCN)C(=O)N1CCC[C@H]1C(=O)N[C@@H](Cc1c[nH]cn1)C(=O)N[C@H](C(=O)N[C@@H](CS)C(=O)N[C@@H](CCCN=C(N)N)C(=O)N[C@@H](CCCCN)C(=O)N[C@H](C(=O)N[C@@H](CS)C(=O)NCC(=O)N[C@@H](C)C(=O)N[C@@H](CC(N)=O)C(N)=O)[C@@H](C)CC)[C@@H](C)CC)[C@@H](C)CC)C(C)C (H-IKCNCKRHVIKPHICRKICGAN-NH2) | 153 | – | – |
